Legend:
[1] = molecular target: GABA-A receptor; anion channel; test: In vitro inhibition of [35S]TBPS binding to gamma-aminobutyric-acid A receptor in rat brain cortical membranes in the presence of 5 uM GABA.; type: cell membranes, Membrane
Procedure, shortened: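 Rat cortical P2 membranes, washed in 200 mM NaCl/50 mM Na-K phosphate pH 7.4, incubated 90 min at room temperature with 2 nM [35S]TBPS, 5 µM GABA and test drug in DMSO (final 0.5%). Nonspecific binding taken with 2 µM unlabeled TBPS. Filtration, then scintillation counting. Partial vs full and one- vs two-component models chosen by F-test.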

Mus musculus = test: Percent of animals (n=8) not exhibiting PTZ-induced ( Pentylentetrazol protection) seizures 10 min following a 10 mg/kg ip dose of steroid.; type: functional; conditions: route intraperitoneal
Procedure, shortened: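 Male NSA mice (15-20 g), n = 8. […] Mice watched 30 min for clonic seizure (forelimb clonus ≥3 s). Read-out is the percent of mice protected.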

Rattus norvegicus = organism: Rattus norvegicus; test: The maximum inhibitory potency was calculated by fitting [35S]TBPS inhibition data to a sigmoid function (rat brain cortical P2 membranes); type: functional
Procedure, shortened: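 Rat cortical P2 membranes washed in 200 mM NaCl/50 mM Na-K phosphate pH 7.4, incubated 90 min at room temperature with 2 nM [35S]TBPS, 5 µM GABA and test drug in DMSO (final 0.5%). Nonspecific binding defined with 2 µM unlabeled TBPS. Filtration, scintillation counting. Fits to one- or two-component, full or partial inhibition models chosen by F-test; IC50 and Imax as mean ± SEM of individual experiments.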

[2] = molecular target: T1, GABA-A receptor; alpha-1/beta-2/gamma-2 (Homo sapiens, UniProt P14867+P18507+P47870); test: Steroid potentiation of 5% GABA responses in Xenopus oocytes expressing human alpha-1-beta-2-gamma-2L subunits of GABA-A receptor; type: functional, cell-based, Oocyte
T1 sequence (P14867 whole entry): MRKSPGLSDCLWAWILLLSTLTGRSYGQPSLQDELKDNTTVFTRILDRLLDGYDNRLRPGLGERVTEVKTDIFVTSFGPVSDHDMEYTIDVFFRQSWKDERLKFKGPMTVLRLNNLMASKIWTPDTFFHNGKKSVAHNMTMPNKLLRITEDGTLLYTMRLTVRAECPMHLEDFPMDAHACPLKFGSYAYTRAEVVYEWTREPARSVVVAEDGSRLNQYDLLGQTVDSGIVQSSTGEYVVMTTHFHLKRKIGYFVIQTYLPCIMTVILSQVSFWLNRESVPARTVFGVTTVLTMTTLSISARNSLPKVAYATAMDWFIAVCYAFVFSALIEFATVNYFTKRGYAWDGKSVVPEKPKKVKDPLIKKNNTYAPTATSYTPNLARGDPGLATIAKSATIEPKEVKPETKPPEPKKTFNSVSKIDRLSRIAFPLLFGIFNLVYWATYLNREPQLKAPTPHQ
T1 sequence (P47870 whole entry): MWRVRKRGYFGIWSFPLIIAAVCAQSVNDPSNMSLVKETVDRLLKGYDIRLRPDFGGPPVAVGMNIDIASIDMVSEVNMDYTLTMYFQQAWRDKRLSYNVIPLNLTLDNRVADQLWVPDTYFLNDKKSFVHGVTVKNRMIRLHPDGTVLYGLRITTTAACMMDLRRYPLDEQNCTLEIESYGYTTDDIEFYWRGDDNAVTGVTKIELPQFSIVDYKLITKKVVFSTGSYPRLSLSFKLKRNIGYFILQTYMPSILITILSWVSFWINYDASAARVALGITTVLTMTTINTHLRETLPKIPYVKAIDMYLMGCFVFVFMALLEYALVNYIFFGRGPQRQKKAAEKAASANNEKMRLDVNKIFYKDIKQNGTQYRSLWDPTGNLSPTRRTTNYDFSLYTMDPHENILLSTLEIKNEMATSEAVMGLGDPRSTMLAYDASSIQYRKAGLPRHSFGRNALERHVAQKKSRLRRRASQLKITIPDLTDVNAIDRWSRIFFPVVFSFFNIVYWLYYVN
T1 sequence (P18507 whole entry): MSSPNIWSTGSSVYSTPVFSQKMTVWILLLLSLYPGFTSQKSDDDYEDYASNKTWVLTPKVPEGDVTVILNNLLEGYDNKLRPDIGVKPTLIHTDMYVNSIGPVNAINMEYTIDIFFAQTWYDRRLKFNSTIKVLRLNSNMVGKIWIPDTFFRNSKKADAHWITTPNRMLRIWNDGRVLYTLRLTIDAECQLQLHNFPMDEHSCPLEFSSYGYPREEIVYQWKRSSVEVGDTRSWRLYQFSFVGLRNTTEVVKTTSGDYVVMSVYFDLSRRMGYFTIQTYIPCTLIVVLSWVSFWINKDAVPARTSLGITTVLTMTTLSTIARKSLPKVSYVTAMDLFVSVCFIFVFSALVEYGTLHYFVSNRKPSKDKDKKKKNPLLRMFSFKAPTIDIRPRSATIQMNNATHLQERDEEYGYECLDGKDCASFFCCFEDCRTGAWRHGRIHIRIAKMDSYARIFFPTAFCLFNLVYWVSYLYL
Procedure, shortened: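 Xenopus oocytes injected with α1, β2, γ2L cRNAs (~1 ng each). Two-electrode voltage clamp at -70 mV in frog Ringer's, pH 7.4. GABA set to give about 5% of the maximal (1 mM GABA) current. Steroid stocks in DMSO diluted into Ringer's, DMSO 0.3%. Modulation is potentiation plus any direct steroid current, fitted to a four-parameter logistic. Mean ± SEM.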

[3] = molecular target: GABA-A receptor; alpha-1/beta-2/gamma-2 (Homo sapiens) (UniProt P14867+P47870+P18507); test: Efficacy as fractional response (FR) relative to GABA maximum current elicited in the Xenopus oocytes; type: functional, cell-based; conditions: Oocyte
Procedure, shortened: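 Xenopus oocytes expressing α1β2γ2L GABAA receptors (~1 ng each cRNA), two-electrode voltage clamp at -70 mV in frog Ringer's pH 7.4. GABA set to give ~5% of maximal current (1 mM GABA). Steroid co-applied with 0.3% DMSO. Response taken as potentiation plus any direct current, expressed as a fraction of GABA maximum, fit to a four-parameter logistic.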

[4] = Slope value was determined

SMILES	IC50 [1]	PTZ protection (Mus musculus)	Imax (Rattus norvegicus)	EC50 [2]	Efficacy [3]	Slope [4]
C#C[C@@]1(O)CC[C@@]2(C)[C@H](CC[C@@H]3[C@@H]2CC[C@]2(C)[C@@H](C(C)=O)CC[C@@H]32)C1	0.039 µM	–	–	–	–	–
CC(=O)[C@H]1CC[C@H]2[C@@H]3CC[C@@H]4C[C@@](O)(C#Cc5ccc(C(N)=O)cc5)CC[C@]4(C)[C@H]3CC[C@]12C	1.8 µM	13%	96%	–	–	–
CC(=O)[C@H]1CC[C@H]2[C@@H]3CC[C@@H]4C[C@@](O)(C#Cc5ccc([N+](=O)[O-])cc5)CC[C@]4(C)[C@H]3CC[C@]12C	0.042 µM	13%	98%	–	–	–
COc1ccccc1C#C[C@@]1(O)CC[C@@]2(C)[C@H](CC[C@@H]3[C@@H]2CC[C@]2(C)[C@@H](C(C)=O)CC[C@@H]32)C1	0.17 µM	0%	89%	–	–	–
CC(=O)[C@H]1CC[C@H]2[C@@H]3CC[C@@H]4C[C@@](O)(C#Cc5ccc(Cl)cc5)CC[C@]4(C)[C@H]3CC[C@]12C	0.07 µM	0%	88%	–	–	–
CC(=O)[C@H]1CC[C@H]2[C@@H]3CC[C@@H]4C[C@@](O)(C#Cc5ccc(C(F)(F)F)cc5)CC[C@]4(C)[C@H]3CC[C@]12C	0.056 µM	0%	88%	–	–	–
CC(=O)[C@H]1CC[C@H]2[C@@H]3CC[C@@H]4C[C@@](O)(C#Cc5ccc(-c6ccccc6)cc5)CC[C@]4(C)[C@H]3CC[C@]12C	0.054 µM	0%	90%	–	–	–
CC(=O)[C@H]1CC[C@H]2[C@@H]3CC[C@@H]4C[C@@](O)(CCCc5ccccc5)CC[C@]4(C)[C@H]3CC[C@]12C	0.19 µM	13%	91%	–	–	–
CCOC(=O)c1ccc(C#C[C@@]2(O)CC[C@@]3(C)[C@H](CC[C@@H]4[C@@H]3CC[C@]3(C)[C@@H](C(C)=O)CC[C@@H]43)C2)cc1	0.012 µM	19%	97%	–	–	–
CC(=O)[C@H]1CC[C@H]2[C@@H]3CC[C@@H]4C[C@@](O)(C#Cc5ccc(O)cc5)CC[C@]4(C)[C@H]3CC[C@]12C	2.3 µM	0%	100%	> 1 µM	–	–
CCOC(=O)c1ccc(C#C[C@@]2(O)CC[C@H]3[C@H](CC[C@@H]4[C@@H]3CC[C@]3(C)[C@@H](C(C)=O)CC[C@@H]43)C2)cc1	0.026 µM	13%	94%	–	–	–
COc1ccc(C#C[C@@]2(O)CC[C@@]3(C)[C@H](CC[C@@H]4[C@@H]3CC[C@]3(C)[C@@H](C(C)=O)CC[C@@H]43)C2)cc1	0.042 µM	25%	84%	–	–	–
CC(=O)[C@H]1CC[C@H]2[C@@H]3CC[C@@H]4C[C@@](O)(C#Cc5ccccc5)CC[C@]4(C)[C@H]3CC[C@]12C	0.1 µM	25%	100%	–	–	–
CC(=O)[C@H]1CC[C@H]2[C@@H]3CC[C@@H]4C[C@@](O)(c5ccccc5)CC[C@]4(C)[C@H]3CC[C@]12C	0.38 µM	25%	89%	–	–	–
CC(=O)[C@H]1CC[C@H]2[C@@H]3CC[C@@H]4C[C@@](O)(C#Cc5ccc6c(c5)OCO6)CC[C@]4(C)[C@H]3CC[C@]12C	0.068 µM	13%	93%	–	–	–
CC(=O)[C@H]1CC[C@H]2[C@@H]3CC[C@@H]4C[C@@](O)(C#Cc5ccc(C#N)cc5)CC[C@]4(C)[C@H]3CC[C@]12C	0.06 µM	44%	85%	–	–	–
CC(=O)[C@H]1CC[C@H]2[C@@H]3CC[C@@H]4C[C@@](O)(Cc5ccccc5)CC[C@]4(C)[C@H]3CC[C@]12C	0.11 µM	38%	101%	–	–	–
CC(=O)[C@H]1CC[C@H]2[C@@H]3CC[C@@H]4C[C@@](O)(CCc5ccccc5)CC[C@]4(C)[C@H]3CC[C@]12C	0.15 µM	0%	102%	–	–	–
CC(=O)[C@H]1CC[C@H]2[C@@H]3CC[C@@H]4C[C@](C)(O)CC[C@]4(C)[C@H]3CC[C@]12C	0.037 µM	–	–	–	–	–
CCN(CC)C(=O)c1ccc(C#C[C@@]2(O)CC[C@@]3(C)[C@H](CC[C@@H]4[C@@H]3CC[C@]3(C)[C@@H](C(C)=O)CC[C@@H]43)C2)cc1	0.093 µM	13%	91%	–	–	–
CC(=O)[C@H]1CC[C@H]2[C@@H]3CC[C@@H]4C[C@@](O)(C#Cc5ccc(C(=O)c6ccccc6)cc5)CC[C@]4(C)[C@H]3CC[C@]12C	0.055 µM	38%	96%	–	–	–
CC(=O)[C@H]1CC[C@H]2[C@@H]3CC[C@@H]4C[C@@](O)(C#Cc5ccc(N(C)C)cc5)CC[C@]4(C)[C@H]3CC[C@]12C	0.04 µM	50%	78%	0.018 µM	0.76	1.1
CC(=O)[C@H]1CC[C@H]2[C@@H]3CC[C@@H]4C[C@@](O)(C#Cc5ccc(C)cc5)CC[C@]4(C)[C@H]3CC[C@]12C	0.083 µM	50%	84%	–	–	–
COc1ccc(C#C[C@@]2(O)CC[C@@]3(C)[C@H](CC[C@@H]4[C@@H]3CC[C@]3(C)[C@@H](C(C)=O)CC[C@@H]43)C2)cc1OC	0.29 µM	13%	102%	–	–	–
CC(=O)[C@H]1CC[C@H]2[C@@H]3CC[C@@H]4C[C@@](O)(C#Cc5cccc(O)c5)CC[C@]4(C)[C@H]3CC[C@]12C	0.42 µM	0%	100%	–	–	–

Reference: ChEMBL document CHEMBL1130204, “3 alpha-Hydroxy-3 beta-(phenylethynyl)-5 beta-pregnan-20-ones: synthesis and pharmacological activity of neuroactive steroids with high affinity for GABAA receptors” (J Med Chem, 1997)
